From ChEMBL document CHEMBL3813618, “Polyhalogenated Indoles from the Red Alga Rhodophyllis membranacea: The First Isolation of Bromo-Chloro-Iodo Secondary Metabolites” (J Nat Prod, 2016)

What was measured:
[1] = test system: Saccharomyces cerevisiae; test: Antifungal activity against Saccharomyces cerevisiae BY4741 assessed as growth inhibition; type: functional
Outline: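 Wild-type strain BY4741 grown in liquid synthetic complete medium with compound; cell density read at A600. Concentration giving 50% growth inhibition determined relative to untreated controls.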

[2] = Cytotoxicity against human HL60 cells assessed as cell growth inhibition after 48 hrs by MTT assay; type: functional, cell-based; details: HL-60, 48 h
Outline: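 Cell proliferation MTT assay, 48 h exposure of HL-60 promyelocytic leukemia cells to compound at various concentrations; dose-response generated relative to untreated HL-60 control cells. n = 1 or 2 independent experiments, duplicate wells per experiment.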

Compound | IC50 [1] | IC50 [2]
Clc1[nH]c2c(Br)c(I)ccc2c1Cl | 39 µM | 49 µM
Brc1ccc2c(Br)c(Br)[nH]c2c1Br | 69 µM | 38 µM
Clc1c(Br)[nH]c2c(Br)c(Br)ccc12 | > 83 µM | 78 µM
Clc1[nH]c2c(Br)c(Br)ccc2c1Cl | 63 µM | 61 µM
O=C1Nc2cccc(Cl)c2C1=O | > 61 µM | –
Clc1[nH]c2c(Br)ccc(Br)c2c1Cl | 23 µM | 28 µM
CC(=O)CC1(O)C(=O)Nc2cccc(Cl)c21 (stereo not drawn) | > 49 µM | 61 µM
